# From ChEMBL document CHEMBL1143850, “Direct inactivation of human immunodeficiency virus type 1 by a novel small-molecule entry inhibitor, DCM205” (Antimicrob Agents Chemother, 2007)
# Active and inactive are the calls of the source. The rule behind the calls is not given here.
# Columns and labels:
# [1] = test system: Human immunodeficiency virus 1; assay: Antiviral activity against B clade X4 tropic HIV1 NL43 in HeLa H1-JC.37 cells by focal infectivity assay; format: functional, organism-based; details: Human immunodeficiency virus 1, NL43, HeLa
# Summary of the method: (§1)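 HeLa H1-JC.37 cells were seeded at 4.5 x 10^3/well and grown overnight at 37°C. Drug was added in DMEM/0.1% FBS for 1 h. Cells then adsorbed 20–60 FFU of virus with drug for 1–2 h. FBS was raised to 10% with drug held constant, then cells were incubated 4 days. Foci were immunostained and counted as % of no-drug control. EC50 came from a regression line; ≥5 wells, ≥3 experiments.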
# [2] = test system: Human immunodeficiency virus 1; assay: Antiviral activity against A clade R5 tropic HIV1 92RW016 in HeLa H1-JC.37 cells by focal infectivity assay; format: functional, organism-based; details: Human immunodeficiency virus 1, 92RW016, HeLa; summary of the method: as §1
# [3] = test system: Human immunodeficiency virus 1; assay: Binding affinity to HIV1 ogp140 at by SPR competition study in presence of gp120 MAb b12
# [4] = test system: Human immunodeficiency virus 1; assay: Antiviral activity against B clade R5 tropic HIV1 BaL in HeLa H1-JC.37 cells by focal infectivity assay; format: functional, organism-based; details: Human immunodeficiency virus 1, BaL; summary of the method: as §1
# [5] = test system: Human immunodeficiency virus 1; assay: Antiviral activity against B clade X4 R5 tropic HIV1 89.6 in HeLa H1-JC.37 cells by focal infectivity assay; format: functional, organism-based; details: Human immunodeficiency virus 1, 89.6, HeLa; summary of the method: as §1
# [6] = test system: Human immunodeficiency virus 1; assay: Antiviral activity against B clade R5 tropic HIV1 92TH014 in HeLa H1-JC.37 cells by focal infectivity assay; format: functional, organism-based; details: Human immunodeficiency virus 1, 92TH014, HeLa; in the assay text read “dual tropic” for “R5 tropic”; summary of the method: as §1
# [7] = test system: Human immunodeficiency virus 1; assay: Antiviral activity against HIV1 NL43 in CEMx174 cells after 2 hrs by p24 antigen capture ELISA; format: functional, organism-based
# Summary of the method: (§2)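 NL4-3 was preincubated with drug for 2 h at 37°C and diluted 400-fold in medium with 0.1% FBS. It was added to CEMx174 (5 x 10^4/well), PHA-stimulated PBMCs (1 x 10^4/well) or HeLa H1-JC.37 cells (4.5 x 10^4/well) for 2 h. Cells were washed twice by centrifugation, resuspended in 10% FBS, and cultured 4 days at 37°C. Supernatant p24 was measured by antigen-capture ELISA.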
# [8] = test system: Human immunodeficiency virus 1; assay: Antiviral activity against C clade R5 tropic HIV1 98TZ013 in HeLa H1-JC.37 cells by focal infectivity assay; format: functional, organism-based; details: Human immunodeficiency virus 1, 98TZ013, HeLa; summary of the method: as §1
# [9] = test system: Human immunodeficiency virus 1; assay: Antiviral activity against HIV1 NL43 in HeLa H1-JC.37 cells after 2 hrs by p24 antigen capture ELISA; format: functional, organism-based; summary of the method: as §2
# [10] = test system: Human immunodeficiency virus 1; assay: Antiviral activity against C clade R5 tropic HIV1 97ZA009 in HeLa H1-JC.37 cells by focal infectivity assay; format: functional, organism-based; details: Human immunodeficiency virus 1, 97ZA009, HeLa; summary of the method: as §1
# [11] = test system: Human immunodeficiency virus 1; assay: Binding affinity to HIV1 ogp140 by SPR competition study in presence of gp41 MAb F240
# Summary of the method: (§3)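 SPR was run at 25°C in HBS-P (pH 7.4). MAbs (10 µg/ml) were captured on immobilized goat anti-human Ig. 50 nM oligomeric gp140 was preincubated 30 min with 0, 1, 5 or 10 µM drug, then injected 1 min at 20 µl/min with 2 min dissociation. Surfaces were regenerated with 146 mM H3PO4. Responses were double-referenced and normalized to MAb capture level.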
# [12] = test system: Human immunodeficiency virus 1; assay: Antiviral activity against E clade R5 tropic HIV1 93TH078 in HeLa H1-JC.37 cells by focal infectivity assay; format: functional, organism-based; details: Human immunodeficiency virus 1, 93TH078, HeLa; summary of the method: as §1
# [13] = test system: Human immunodeficiency virus 1; assay: Antiviral activity against B clade X4 R5 tropic HIV1 92HT593 in HeLa H1-JC.37 cells by focal infectivity assay; format: functional, organism-based; details: Human immunodeficiency virus 1, 92HT593, HeLa; summary of the method: as §1
# [14] = test system: Human immunodeficiency virus 1; assay: Antiviral activity against B clade X4 tropic HIV1 HXBc2 in HeLa H1-JC.37 cells by focal infectivity assay; format: functional, organism-based; details: Human immunodeficiency virus 1, HXBc2, HeLa; summary of the method: as §1
# [15] = Cytotoxicity against human HeLa H1-JC.37 cells; format: cell-based
# [16] = test system: Human immunodeficiency virus 1; assay: Binding affinity to HIV1 ogp140 by SPR competition study in presence of gp41 MAb 5F3; summary of the method: as §3
# [17] = test system: Human immunodeficiency virus 1; assay: Antiviral activity against HIV1 NL43 in PBMCs after 2 hrs by p24 antigen capture ELISA; format: functional, organism-based; summary of the method: as §2
# [18] = test system: Human immunodeficiency virus 1; assay: Antiviral activity against B clade R5 tropic HIV1 SF162 in HeLa H1-JC.37 cells by focal infectivity assay; format: functional, organism-based; details: Human immunodeficiency virus 1, SF162, HeLa; summary of the method: as §1
# [19] = test system: Human immunodeficiency virus 1; assay: Antiviral activity against HIV1 NL43 in HeLa H1-JC.37 cells after 2 hrs by focal infectivity assay; format: functional, organism-based
# Summary of the method: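 NL4-3 stock (10^5 FFU/ml) was preincubated with drug (0–30 µM) for 2 h at 37°C, then diluted 400-fold in DMEM/0.1% FBS so drug fell below inhibitory levels. The mixture was added to HeLa H1-JC.37 cells for 2 h adsorption. FBS was raised to 10% and cells were incubated 4 days. Focus immunostaining followed, with five replicate wells per concentration.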
# [20] = test system: Human immunodeficiency virus 1; assay: Antiviral activity against HIV1 NL43 in HeLa H1-JC.37 cells pretreated for 2 hrs before viral challenge by FIA; format: functional, organism-based
# Summary of the method: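 HeLa H1-JC.37 cells (4.5 x 10^3/well, seeded overnight) were exposed to drug in DMEM/0.1% FBS for 2 h, then washed twice. They were infected with 20–60 FFU NL4-3 for 2 h. Volume was brought to 200 µl at 10% FBS and cells were incubated 4 days at 37°C. Readout was focus counting. A control arm added drug together with virus.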
# [21] = test system: Simian immunodeficiency virus; assay: Antiviral activity against R5 tropic SIV mac239 in HeLa H1-JC.37 cells by focal infectivity assay; format: functional, organism-based; summary of the method: as §1
compound,measurement,setting,value
O=S(=O)(/C=C/c1cc(O)c(O)c(O)c1)CS(=O)(=O)/C=C/c1cc(O)c(O)c(O)c1,EC50,[1],330 nM
same,EC50,[2],700 nM
same,Activity,[3],Active
same,EC50,[4],850 nM
same,EC50,[5],410 nM
same,EC50,[6],190 nM
same,Activity,[7],Active
same,EC50,[8],190 nM
same,Activity,[9],Active
same,EC50,[10],2300 nM
same,Activity,[11],Active
same,EC50,[12],500 nM
same,EC50,[13],340 nM
same,EC50,[14],530 nM
same,IC50,[15],170000 nM
same,Activity,[16],Active
same,Activity,[17],Active
same,EC50,[18],400 nM
same,Activity,[19],Active
same,Activity,[20],inactive
same,EC50,[21],1200 nM
